Measurements taken from ChEMBL document CHEMBL1128448, “Synthesis and antifungal activity of new azole derivatives containing an N-acylmorpholine ring” (1995).
In brackets after ≈: the same amount, converted by molar mass.

Columns and labels:
Candida albicans [1] = assay: In vitro evaluation of minimum inhibitory concentration against Candida albicans 76; assay type: functional
How it was run: (§1)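 Stocks are 800 μg/mL in 50% ethanol. Each plate gets 10 μL of inoculum at 10^5 cfu/mL. Incubation at 25 °C, 48 h for yeasts and 120 h for dermatophytes and molds. Organisms are ATCC strains or clinical isolates.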

Candida albicans [2] = assay: In vivo evaluation of minimum inhibitory concentration against Candida albicans 60; assay type: functional
How it was run: (§2)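 Broth macrodilution MIC following NCCLS M27-P, in RPMI-1640 buffered with 0.165 M MOPS. Fluconazole was dissolved in water and other drugs in DMSO. C. parapsilosis ATCC 22019 served as the reference strain in every run. MIC was the lowest concentration giving turbidity at or below the 80% inhibition standard.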

[3] = tested on: Meyerozyma guilliermondii; assay: In vitro evaluation of minimum inhibitory concentration against Candida guilliermondii 26; assay type: functional; how it was run: as §1
Pichia kudriavzevii = assay: In vitro evaluation of minimum inhibitory concentration against Candida krusei 70; assay type: functional; how it was run: as §1
Candida parapsilosis = assay: In vitro evaluation of minimum inhibitory concentration against Candida parapsilosis 61; assay type: functional; how it was run: as §1
Candida tropicalis = assay: In vitro evaluation of minimum inhibitory concentration against Candida tropicalis 2.11; assay type: functional; how it was run: as §1
Mus sp. [4] = assay: In vivo evaluation of % survival rate after peroral administration on 3rd day at dose 1 mg/kg; assay type: functional; conditions: route oral, 1 mg/kg
Mus sp. [5] = assay: In vivo evaluation of % survival rate after peroral administration on 3rd day at dose 2.5 mg/kg; assay type: functional; conditions: for survival at 2.5 mg/kg: Mus sp., po
Mus sp. [6] = assay: In vivo evaluation of % survival rate after peroral administration on 5th day at dose 1 mg/kg; assay type: functional; conditions: route oral, 1 mg/kg
Mus sp. [7] = assay: In vivo evaluation of % survival rate after peroral administration on 5th day at dose 2.5 mg/kg; assay type: functional; conditions: for survival at 2.5 mg/kg: Mus sp., po
Mus sp. [8] = assay: In vivo evaluation of % survival rate after peroral administration on 7th day at dose 1 mg/kg; assay type: functional; conditions: route oral, 1 mg/kg
Mus sp. [9] = assay: In vivo evaluation of % survival rate after peroral administration on 7th day at dose 2.5 mg/kg; assay type: functional; conditions: for survival at 2.5 mg/kg: Mus sp., po
Mus sp. [10] = assay: In vivo evaluation of % survival rate after peroral administration on 9th day at dose 1 mg/kg; assay type: functional; conditions: route oral, 1 mg/kg
Mus sp. [11] = assay: In vivo evaluation of % survival rate after peroral administration on 9th day at dose 2.5 mg/kg; assay type: functional; conditions: for survival at 2.5 mg/kg: Mus sp., po
Microsporum canis = assay: In vitro evaluation of minimum inhibitory concentration against Microsporum canis 47; assay type: functional; how it was run: as §1
Nannizzia gypsea = assay: In vitro evaluation of minimum inhibitory concentration against Microsporum gypseum 22; assay type: functional; how it was run: as §1
Trichophyton benhamiae = assay: In vitro evaluation of minimum inhibitory concentration against Trichophyton mentagrophytes 23; assay type: functional, Arthroderma benhamiae; how it was run: as §1
Trichophyton rubrum = assay: In vitro evaluation of minimum inhibitory concentration against Trichophyton rubrum 90; assay type: functional; how it was run: as §1
Rhodotorula mucilaginosa = assay: In vitro evaluation of minimum inhibitory concentration against Rhodotorula rubra 16; assay type: functional; how it was run: as §1
Kluyveromyces marxianus = assay: In vitro evaluation of minimum inhibitory concentration against Candida pseudotropicalis 13; assay type: functional; how it was run: as §1
Aspergillus fumigatus = assay: In vitro evaluation of minimum inhibitory concentration against Aspergillus fumigatus 33; assay type: functional; conditions: Aspergillus fumigatus; read-out: MIC; how it was run: as §1
Aspergillus niger = assay: In vitro evaluation of minimum inhibitory concentration against Aspergillus niger 18; assay type: functional; conditions: Aspergillus niger; read-out: MIC; how it was run: as §1
Candida albicans [12] = assay: In vivo evaluation of minimum inhibitory concentration against Candida albicans 406; assay type: functional; how it was run: as §2
Nakaseomyces glabratus = assay: In vitro evaluation of minimum inhibitory concentration against Torulopsis glabrata 78; assay type: functional; conditions: Nakaseomyces glabratus; read-out: MIC; how it was run: as §1
Aspergillus flavus = assay: In vitro evaluation of minimum inhibitory concentration against Aspergillus flavus 19; assay type: functional; conditions: Aspergillus flavus; read-out: MIC; how it was run: as §1
[13] = Candida albicans, read-out: MIC
[14] = Meyerozyma guilliermondii, read-out: MIC
[15] = Pichia kudriavzevii, read-out: MIC
[16] = Lodderomyces parapsilosis, read-out: MIC
[17] = Candida tropicalis, read-out: MIC
[18] = Microsporum canis, read-out: MIC
[19] = Nannizzia gypsea, read-out: MIC
[20] = Trichophyton benhamiae, read-out: MIC
[21] = Trichophyton rubrum, read-out: MIC
[22] = Rhodotorula mucilaginosa, read-out: MIC
[23] = Kluyveromyces marxianus, read-out: MIC

Structure (SMILES) | MIC (Aspergillus fumigatus) [µg/mL] | MIC (Aspergillus niger) [µg/mL] | MIC (Candida albicans [1]; [13]) [µg/mL] | MIC (Candida albicans [12]; [13]) [µg/mL] | MIC (Candida albicans [2]; [13]) [µg/mL] | MIC [3, 14] [µg/mL] | MIC (Pichia kudriavzevii; [15]) [µg/mL] | MIC (Candida parapsilosis; [16]) [µg/mL] | MIC (Candida tropicalis; [17]) [µg/mL] | survival at 2.5 mg/kg (Mus sp. [5]) [%] | survival at 2.5 mg/kg (Mus sp. [7]) [%] | survival at 2.5 mg/kg (Mus sp. [9]) [%] | survival at 2.5 mg/kg (Mus sp. [11]) [%] | MIC (Microsporum canis; [18]) [µg/mL] | MIC (Nannizzia gypsea; [19]) [µg/mL] | MIC (Nakaseomyces glabratus) [µg/mL] | MIC (Trichophyton benhamiae; [20]) [µg/mL] | MIC (Trichophyton rubrum; [21]) [µg/mL] | MIC (Rhodotorula mucilaginosa; [22]) [µg/mL] | MIC (Kluyveromyces marxianus; [23]) [µg/mL] | further results
C[C@H]1N(C(=O)c2ccc(C(F)(F)F)cc2)CCO[C@@]1(Cn1cncn1)c1ccc(F)cc1F (racemic) |  |  |  |  |  |  |  |  |  |  |  |  |  |  |  |  |  |  |  |  | MIC (Candida albicans [1]): 80 µg/mL (≈ 172 µM); MIC (Candida albicans [2]): 1.25 µg/mL (≈ 2.68 µM); MIC [3]: 80 µg/mL (≈ 172 µM); MIC (Pichia kudriavzevii): 80 µg/mL (≈ 172 µM); MIC (Candida parapsilosis): 40 µg/mL (≈ 85.8 µM); MIC (Candida tropicalis): 80 µg/mL (≈ 172 µM); Survival (Mus sp. [4]): 80%; Survival (Mus sp. [5]; route oral, 2.5 mg/kg): 100%; Survival (Mus sp. [6]): 70%; Survival (Mus sp. [7]; route oral, 2.5 mg/kg): 100%; Survival (Mus sp. [8]): 10%; Survival (Mus sp. [9]; route oral, 2.5 mg/kg): 90%; Survival (Mus sp. [10]): 0%; Survival (Mus sp. [11]; route oral, 2.5 mg/kg): 90%; MIC (Microsporum canis): 40 µg/mL (≈ 85.8 µM); MIC (Nannizzia gypsea): 40 µg/mL (≈ 85.8 µM); MIC (Trichophyton benhamiae): 80 µg/mL (≈ 172 µM); MIC (Trichophyton rubrum): 20 µg/mL (≈ 42.9 µM); MIC (Rhodotorula mucilaginosa): 40 µg/mL (≈ 85.8 µM); MIC (Kluyveromyces marxianus): 5 µg/mL (≈ 10.7 µM)
C[C@H]1N(C(=O)c2ccccc2)CCO[C@@]1(Cn1cncn1)c1ccccc1 (racemic) | > 80 | > 80 | > 80 | > 80 | > 80 | > 80 | > 80 | > 80 | > 80 | 40 | 0 | 0 | 0 | > 80 | > 80 | > 80 | > 80 | > 80 | > 80 | > 80 | MIC (Aspergillus flavus): > 80 µg/mL
C[C@H]1N(C(=O)c2ccc(C(F)(F)F)cc2)C[C@H](O)O[C@@]1(Cn1cncn1)c1ccc(F)cc1F (racemic) |  |  |  |  |  |  |  |  | > 80 | 100 | 100 | 100 | 100 |  |  | > 80 |  |  | > 80 |  | MIC (Candida albicans [1]): >80 µg/mL; MIC (Candida albicans [12]): 2.5 µg/mL (≈ 5.18 µM); MIC (Candida albicans [2]): 10 µg/mL (≈ 20.7 µM); MIC [3]: >80 µg/mL; MIC (Candida parapsilosis): 80 µg/mL (≈ 166 µM); Survival (Mus sp. [4]): 85%; Survival (Mus sp. [6]): 85%; Survival (Mus sp. [8]): 55%; Survival (Mus sp. [10]): 25%; MIC (Microsporum canis): 80 µg/mL (≈ 166 µM); MIC (Trichophyton rubrum): >80 µg/mL; MIC (Kluyveromyces marxianus): 10 µg/mL (≈ 20.7 µM)
C[C@H]1N(C(=O)c2ccc(OCC(F)(F)C(F)F)cc2)CC(=O)O[C@@]1(Cn1cncn1)c1ccc(Cl)cc1Cl (racemic) | > 80 | > 80 | 20 (≈ 34.8 µM) | 1.25 (≈ 2.17 µM) | 2.5 (≈ 4.35 µM) | 80 (≈ 139 µM) | > 80 | 20 (≈ 34.8 µM) | 80 (≈ 139 µM) | 90 | 90 | 80 | 60 | > 80 | 80 (≈ 139 µM) | > 80 | > 80 | > 80 | 80 (≈ 139 µM) | 10 (≈ 17.4 µM) | MIC (Aspergillus flavus): > 80 µg/mL
C[C@H]1N(C(=O)c2ccc(C(F)(F)F)cc2F)CC(=O)O[C@@]1(Cn1cncn1)c1ccc(F)cc1F (racemic) | > 80 | > 80 | 40 (≈ 80.3 µM) | 20 (≈ 40.1 µM) | 20 (≈ 40.1 µM) | > 80 | > 80 | 80 (≈ 161 µM) | 80 (≈ 161 µM) | 100 | 100 | 100 | 90 | > 80 | > 80 | > 80 | > 80 | > 80 | > 80 | 80 (≈ 161 µM) | MIC (Aspergillus flavus): > 80 µg/mL
C[C@H]1N(C(=O)c2ccc(OCC(F)(F)C(F)F)cc2)CC(=O)O[C@@]1(Cn1cncn1)c1ccc(F)cc1F (racemic) | > 80 | > 80 | > 80 | 10 (≈ 18.4 µM) | 10 (≈ 18.4 µM) | 80 (≈ 147 µM) | > 80 | 80 (≈ 147 µM) | > 80 | 100 | 100 | 90 | 70 | > 80 | > 80 | > 80 | > 80 | > 80 | > 80 | 80 (≈ 147 µM) | MIC (Aspergillus flavus): > 80 µg/mL
